What was measured:
[1] = Stability assessed as free base release at pH 4 after 1 hr by HPLC-PDA method; type: physicochemical; conditions: pH 4, 1 h
How it was run: (§1)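 10^-2 M methanol solution diluted to 10^-4 M in McIlvaine buffer at pH 3, 4, 5, 6 or 7, then incubated at 25 °C. Direct injection onto reversed-phase C18 after 1 h and again after 24 h. Methanol/15 mM formic acid (pH 4, ammonium) gradient at 0.3 mL/min, PDA at 270 nm. Parent and released free base (m-topolin) reported as peak area %.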

[2] = Stability assessed as compound peak area at pH 5 after 24 hrs by HPLC-PDA method; type: physicochemical; conditions: read-out: Stability; how it was run: as §1
[3] = Stability assessed as free base release at pH 6 after 24 hr by HPLC-PDA method; type: physicochemical; conditions: pH 6, 24 h; how it was run: as §1
Triticum aestivum = assay: Cytokinin activity in wheat leaf assessed as stimulation of retention of chlorophyll in excised leaves at 0.1 mM relative to 6-benzylaminopurine; type: functional
[4] = Stability assessed as compound peak area at pH 7 after 1 hr by HPLC-PDA method; type: physicochemical; conditions: read-out: Stability; how it was run: as §1
MCF7 = assay: Cytotoxicity against human MCF7 cells after 72 hrs by Calcein AM assay; type: ADME, cell-based; conditions: MCF7, 72 h
[5] = Stability assessed as compound peak area at pH 6 after 1 hr by HPLC-PDA method; type: physicochemical; conditions: read-out: Stability; how it was run: as §1
[6] = Stability assessed as compound peak area at pH 4 after 24 hrs by HPLC-PDA method; type: physicochemical; conditions: read-out: Stability; how it was run: as §1
[7] = Stability assessed as free base release at pH 3 after 24 hr by HPLC-PDA method; type: physicochemical; conditions: pH 3, 24 h; how it was run: as §1
[8] = Stability assessed as free base release at pH 7 after 24 hr by HPLC-PDA method; type: physicochemical; conditions: pH 7, 24 h; how it was run: as §1
[9] = Stability assessed as compound peak area at pH 4 after 1 hr by HPLC-PDA method; type: physicochemical; conditions: read-out: Stability; how it was run: as §1
[10] = Stability assessed as free base release at pH 5 after 24 hr by HPLC-PDA method; type: physicochemical; conditions: pH 5, 24 h; how it was run: as §1
[11] = Stability assessed as free base release at pH 6 after 1 hr by HPLC-PDA method; type: physicochemical; conditions: pH 6, 1 h; how it was run: as §1
[12] = Stability assessed as compound peak area at pH 7 after 24 hrs by HPLC-PDA method; type: physicochemical; conditions: read-out: Stability; how it was run: as §1
[13] = Stability assessed as compound peak area at pH 6 after 24 hrs by HPLC-PDA method; type: physicochemical; conditions: read-out: Stability; how it was run: as §1
[14] = Stability assessed as free base release at pH 7 after 1 hr by HPLC-PDA method; type: physicochemical; conditions: pH 7, 1 h; how it was run: as §1
[15] = Stability assessed as free base release at pH 4 after 24 hr by HPLC-PDA method; type: physicochemical; conditions: pH 4, 24 h; how it was run: as §1
BJ = assay: Cytotoxicity against human BJ cells after 72 hrs by MTT assay; type: ADME, cell-based
[16] = Stability assessed as compound peak area at pH 3 after 1 hr by HPLC-PDA method; type: physicochemical; conditions: read-out: Stability; how it was run: as §1
[17] = Stability assessed as compound peak area at pH 5 after 1 hr by HPLC-PDA method; type: physicochemical; conditions: read-out: Stability; how it was run: as §1
K562 = assay: Cytotoxicity against human K562 cells after 72 hrs by Calcein AM assay; type: ADME, cell-based; conditions: K562, 72 h
[18] = Stability assessed as compound peak area at pH 3 after 24 hrs by HPLC-PDA method; type: physicochemical; conditions: read-out: Stability; how it was run: as §1
[19] = Stability assessed as free base release at pH 3 after 1 hr by HPLC-PDA method; type: physicochemical; conditions: pH 3, 1 h; how it was run: as §1
Nicotiana tabacum = assay: Cytokinin activity in tobacco callus assessed as stimulation of callus growth at 1 uM relative to 6-benzylaminopurine; type: functional
[20] = Stability assessed as free base release at pH 5 after 1 hr by HPLC-PDA method; type: physicochemical; conditions: pH 5, 1 h; how it was run: as §1
Amaranthus = assay: Cytokinin activity in cotyledons assessed as dark induction of betacyanin synthesis at 100 uM relative to 6-benzylaminopurine; type: functional

Compound	Activity [1] [%]	remaining at 24 h [2] [%]	Activity [3] [%]	Activity (Triticum aestivum) [%]	remaining at 1 h [4] [%]	IC50 (MCF7) [µM]	remaining at 1 h [5] [%]	remaining at 24 h [6] [%]	Activity [7] [%]	Activity [8] [%]	remaining at 1 h [9] [%]	Activity [10] [%]	Activity [11] [%]	remaining at 24 h [12] [%]	remaining at 24 h [13] [%]	Activity [14] [%]	Activity [15] [%]	IC50 (BJ) [µM]	remaining at 1 h [16] [%]	remaining at 1 h [17] [%]	also measured
Oc1cccc(CNc2ncnc3c2ncn3C2CCCCO2)c1 (configuration not stated)	0.5	99.2	0.7	140	99.9	> 100	99.8	93.9	60.4	0.2	99.5	0.8	0.2	99.8	99.3	0.1	6.1	> 100	98.8	99.5	IC50 (K562): 81 µM; remaining at 24 h [18]: 39.6%; Activity [19]: 1.2%; Activity (Nicotiana tabacum): 95%; Activity [20]: 0.5%; Activity (Amaranthus): 100%
Oc1cccc(CNc2ncnc3c2ncn3C2CCCO2)c1 (configuration not stated)	2.8	90.8	0.6	131	99.7	> 100	99.6	37.5	99.7	0.3	97.2	9.2	0.4	99.7	99.4	0.3	62.5	> 100	63.8	99.5	IC50 (K562): > 100 µM; remaining at 24 h [18]: 0.3%; Activity [19]: 36.2%; Activity (Nicotiana tabacum): 87%; Activity [20]: 0.5%; Activity (Amaranthus): 82%

— ChEMBL document CHEMBL1153925, “Synthesis, characterization and biological activity of ring-substituted 6-benzylamino-9-tetrahydropyran-2-yl and 9-tetrahydrofuran-2-ylpurine derivatives” (Bioorg Med Chem, 2009)
